Bioassay records (PubChem)
A selection: hits, their analogues and other compounds. The true share with any hit is near 2.5%.
Efflux pump mplx: antifungal efflux pump inhibition, Nile Red retention; S. cerevisiae Candida pump triplex; inhibition, % at 10 µM; 0.44% of 330,000 active;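 active = plate passing quality check with inhibition over a set limit, or well fluorescence over plate mean plus 4 SD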;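 note: Nile Red retained in pooled yeast measured as flow cytometry median fluorescence; 0% = buffer negative control and 100% = Enniatin B positive control; higher means more Nile Red kept so more efflux inhibition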
ABCB1 inh: inhibitors of human ABCB1 transporter, ABCG2 counter-screen. 0.067% of 190,000 active. CCRF-Adr cells, JC-1 efflux, flow cytometry. AID 1326. P08183. inhibition, % at 6.6 µM; in the data active = inhibition above about 40%;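 note: 0% = vehicle and 100% = reference inhibitor; higher value means more JC-1 retained so stronger ABCB1 efflux block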
MEKK2 WT-MEK5: raises or lowers MEK5 binding to wildtype human MEKK2 PB1 domain; Q9Y2U5; bead flow cytometry, Alexa488-MEK5 binding to MEKK2 WT; actives lie on both sides; binding response (% of control), % at 10 µM; 1.1% of 290,000 active; in the data active = binding response below about 67% or above about 130%
MEKK3 PB1 HTS: modulators (inhibitors or enhancers) of MEK5 binding to human MEKK3 PB1 domain; bead-based flow cytometry, Alexa488-MEK5 binding to MEKK3; actives lie on both sides; 0 = blocked by unlabeled MEK5, 100 = vehicle; binding response (% of control), % at 10 µM; 1.4% of 290,000 active;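 active = binding response more than 3 SD above or below the average of its plate-row segment, actives on both sides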;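 note: Alexa488 bead fluorescence after subtracting the streptavidin-only scavenger bead signal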
Target sequence (Q99759 whole entry, looked up, the tested form may be a part): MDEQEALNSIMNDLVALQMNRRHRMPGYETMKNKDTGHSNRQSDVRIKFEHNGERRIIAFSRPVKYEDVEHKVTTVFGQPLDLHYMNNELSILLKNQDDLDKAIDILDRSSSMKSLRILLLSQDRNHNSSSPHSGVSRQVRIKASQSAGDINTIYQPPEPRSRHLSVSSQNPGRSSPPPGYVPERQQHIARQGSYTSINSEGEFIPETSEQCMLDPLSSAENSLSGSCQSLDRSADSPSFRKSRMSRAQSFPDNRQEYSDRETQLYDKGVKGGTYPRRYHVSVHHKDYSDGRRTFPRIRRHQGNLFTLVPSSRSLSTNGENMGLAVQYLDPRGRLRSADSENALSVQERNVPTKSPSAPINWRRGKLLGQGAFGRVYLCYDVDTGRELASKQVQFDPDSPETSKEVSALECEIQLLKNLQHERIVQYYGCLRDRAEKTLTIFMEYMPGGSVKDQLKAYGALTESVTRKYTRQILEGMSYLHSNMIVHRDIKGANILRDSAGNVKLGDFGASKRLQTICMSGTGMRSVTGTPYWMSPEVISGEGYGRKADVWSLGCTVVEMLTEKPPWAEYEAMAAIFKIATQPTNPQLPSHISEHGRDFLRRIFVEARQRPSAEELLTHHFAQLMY
ABCG2 inh: blocks JC-1 efflux by human ABCG2 transporter | Q9UNQ0 | IgMXP3 cells, flow cytometry | inhibition, % at 6.6 µM | 0.1% of 190,000 active | AID 1325;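 active = inhibition above 80%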;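 note: 0% = DMSO and 100% = nicardipine control wells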
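Test system: IgMXP3 (ABCG2) plus far-red-tagged CCRF-Adr (ABCB1) cells / Amount: 3 million cells/mL in well / Reagent: JC-1 transporter substrate / Timing: 10 min compound exposure, 25 °C / Signal: flow cytometry, 530 nm JC-1 signal / Read-out: percent efflux inhibition, scaled nicardipine 100% to DMSO 0% / Benchmarks: nicardipine as high control, DMSO as low control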
MEKK2 mut-MEK5: signal of MEK5 binding to mutant human MEKK2 PB1 domain; bead flow cytometry, Alexa488-MEK5 binding to MEKK2 mutant; percent response, % at 10 µM; 0.35% of 290,000 active; in the data active = percent response above about 24%, passing the limit was not always enough
MEKK2wt confirm: raises or lowers MEK5 binding to wildtype human MEKK2, retest; AID 1892; bead flow cytometry, Alexa488-MEK5 binding to MEKK2 WT; actives lie on both sides; 2.4% of 5,900 active; shares compounds with MEKK3 PB1 HTS; binding response (% of control), % at 10 µM; in the data active = binding response below about 16% or above about 210%; inactive = in between
MEKK2mut confirm: signal of MEK5 binding to mutant human MEKK2, retest; shares compounds with MEKK3 PB1 HTS; 2% of 5,900 active; bead flow cytometry, Alexa488-MEK5 binding to MEKK2 mutant; percent response, % at 10 µM; in the data active = percent response mostly above about 71%, no sharp cut-off; inactive = mostly below about 38%;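 note: higher means compound restores mutant binding toward wildtype level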
MEKK3-MEK5 inh: confirmation of inhibitors of MEK5 binding to human MEKK3 | shares compounds with MEKK3 PB1 HTS | AID 1894 | bead flow cytometry, Alexa488-MEK5 binding to MEKK3; stronger effect = lower value | 1.8% of 5,900 active | binding response (% of control), % at 10 µM;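 active = binding response below 72% of control, or above a set upper limit, though filed actives all read lower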;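 note: 100% = DMSO only wells and 0% = binding blocked by excess unlabeled MEK5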
* = called active by the depositor; . = no result shown; [ ] = remark or other dose.

SMILES	Efflux pump mplx	ABCB1 inh	MEKK2 WT-MEK5	MEKK3 PB1 HTS	ABCG2 inh	MEKK2 mut-MEK5	MEKK2wt confirm	MEKK2mut confirm	MEKK3-MEK5 inh
Cc1cc(C(=O)NCC(=O)OCC(=O)N(C(C)C)C(C)C)ccc1[N+](=O)[O-]	0	1	99	100	20	15	.	.	.
Cc1cccn2c(CNCC3(c4ccccc4)CCCC3)c(C(=O)N3CCOCC3)nc12	0	1	114	100	7	-3	.	.	.
CC(=O)[C@]1(O)Cc2c(O)c3c(c(O)c2[C@@H](O[C@H]2C[C@H](N)[C@H](O)[C@H](C)O2)C1)C(=O)c1ccccc1C3=O	0	.	25*	105	.	30*	104	2	101
C/C=C/c1ccc(OCC(=O)Nc2cc(C(F)(F)F)ccc2N2CCOCC2)c(OC)c1	0	.	103	96	.	1	.	.	.
Cc1ccccc1NC(=O)COc1nsnc1N1CCOCC1	0	0	2.0*[inhibitor]	2.0*[inhibitor]	4	-16	101	-1	98
Cc1cc(C)nc(NS(=O)(=O)c2ccc(NC(=O)CCN3C(=O)c4ccccc4C3=O)cc2)n1	0	0	94	95	1	0	.	.	.
O=C(O)c1cccc(NC(=S)N/N=C/c2cccc(O)c2)c1	0	0	94	95	1	-3	.	.	.
CCCCn1c(-c2cccs2)nc2oc3ccccc3c(=O)c2c1=O	0	.	115	129*	.	19	98	-3	98
CCN(C[C@H]1N[C@@](C)(C(=O)OC)[C@H]2C(=O)N(Cc3ccccc3)C(=O)[C@@H]12)C(=O)c1ccc(C)cc1	0	.	.	.	.	.	.	.	.
Cn1cc(S(=O)(=O)N2CCN(c3cccc(Cl)c3)CC2)c(=O)n(C)c1=O	0	.	132	129*	.	29	109	10	103
Cc1ccc(NC(=O)/C(C#N)=C/c2ccc(C)s2)c(C)c1	0	1	39*[inhibitor]	109	2	13	105	-2	101
CCC(c1nnnn1Cc1ccc2c(c1)OCO2)N1CCN(CC)CC1 (stereo not drawn)	0	0	122	131*	2	5	99	1	102
CNC(=O)c1cc2ccccc2o1	1	0	119	124*	4	7	91	-6	90
O=C(COC(=O)C1CCC(=O)N1)Nc1ccccc1Br (stereo not drawn)	0	1	109	128*	4	-2	102	-3	102
CCC(/C=C1\Sc2ccc(OC)cc2N1CCO)=C\c1sc2ccc(OC)cc2[n+]1CCO	0	-1	1.0*[inhibitor]	36*[inhibitor]	-6	-27	1.0*[inhibitor]	-35	39*
CC(C)N(c1ccccc1)c1ccc(NC(=O)COC(=O)CCN2C(=O)c3cccc([N+](=O)[O-])c3C2=O)cc1	0	3	90	48*[inhibitor]	15	-2	94	-7	93
NS(=O)(=O)c1ccc(CCNCc2ccccc2OCc2ccc(Cl)cc2)cc1	0	.	145*	106	.	8	129	16	108
CCOc1cc(CNCc2cccnc2)ccc1OCC(=O)NC(C)(C)C	0	1	101	103	1	1	.	.	.
Nn1c(Cc2cccc3ccccc23)nnc1SCc1c(Cl)cccc1Cl	0	1	98	102	2	-1	.	.	.
COCc1cc(C)nc(OCC(=O)N/N=C/c2ccc(-c3cc([N+](=O)[O-])ccc3Cl)o2)c1C#N	0	1	100	102	-1	0	.	.	.
Cc1cc(Cl)ccc1NC(=O)CCC(=O)O	0	0	108	135*	-1	1	103	3	99
CCN(CC)S(=O)(=O)c1cc(C(=O)O)ccc1OC	0	.	78	88	.	-25	.	.	.
CC[n+]1c(/C=C/N(C)c2ccccc2)n(-c2ccccc2)c2ccc(-c3nc4ccccc4s3)cc21	0	.	328*	112	.	140*	262*	117*	115
CC1(OC(=O)C2CCCC2)C(=O)C=C2C=C(c3ccsc3)N(CCN3CCOCC3)C=C2C1=O (stereo not drawn)	.	.	146*	120	.	4	103	0	99
O=C(N/N=C/c1ccc(Br)o1)/C(=C/c1ccc([N+](=O)[O-])cc1)NC(=O)c1ccccc1	0	0	100	107	5	1	.	.	.
SMILES	Efflux pump mplx	ABCB1 inh	MEKK2 WT-MEK5	MEKK3 PB1 HTS	ABCG2 inh	MEKK2 mut-MEK5	MEKK2wt confirm	MEKK2mut confirm	MEKK3-MEK5 inh
CC(C)(C)c1ccc(-c2nnc(NC(=O)c3ccccc3)s2)cc1	0	0	91	97	7	-4	.	.	.
COc1cccc(Nc2nc(NCC3CCCO3)c3ccccc3n2)c1 (stereo not drawn)	0	1	144*	106	1	20	141	31	105
CCOc1cc(CNC(C)(C)CO)cc(Br)c1OCc1ccc(Cl)cc1Cl	0	1	262*	117	6	75*	202	67	116
CCOc1ccccc1C(=O)Nc1ccc(-n2nncc2C(C)(C)C)cc1	0	3	103	109	5	-1	.	.	.
O=C(c1ccco1)N1CCN(c2ccc(N3CCCCC3)nn2)CC1	0	.	.	.	.	.	.	.	.
CC(OC(=O)C1CCCCC1)C(=O)Nc1ccc(S(N)(=O)=O)cc1 (stereo not drawn)	0	.	.	.	.	.	.	.	.
CCC(Sc1nc2ccncc2[nH]1)C(=O)Nc1cc(Cl)ccc1C (stereo not drawn)	0	.	109	103	.	6	.	.	.
CCS(=O)c1ccccc1C(=O)OC(C)C(=O)Nc1ccc(S(=O)(=O)N2CCCC2)cc1 (stereo not drawn)	0	.	.	.	.	.	.	.	.
O=C(CC1C(=O)NCCN1CC1CCCCC1)NCc1ccc(Cl)cc1 (stereo not drawn)	0	0	147*	117	-1	26	118	12	106
Cc1csc(-c2cnn(-c3ccccc3)c2NC(=O)c2ccccc2)n1	0	0	1.0*[inhibitor]	1.0*[inhibitor]	18	-21	103	2	105
C=CCn1c(=O)c2c3c(sc2n2c(Nc4ccccc4)nnc12)CCCC3	0	0	13*[inhibitor]	10*[inhibitor]	0	-22	91	-31	96
O=C(CSc1nnc(-c2cccs2)n1Cc1ccccc1)NCc1ccc2c(c1)OCO2	0	2	90	76*[inhibitor]	4	-9	103	1	105
